According to ChEMBL document CHEMBL1139778, “Synthesis and biological evaluation of cinnamyl compounds as potent antitumor agents” (Bioorg Med Chem Lett, 2007):
The source made the active and inactive calls. The rule behind the calls is not given here.

What was measured:
SW-620 [1] = assay: Antitumor activity against human SW620 cells in nude mouse assessed as tumor volume on day 14 at 50 mg/kg, ip for 20 days; assay type: organism-based; design: dose 50 mg/kg, route intraperitoneal; conditions: in vivo
How it was run: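 SW620 human colon adenocarcinoma cells (3 × 10⁷ cells/mL) implanted subcutaneously in right flank of nude mice on day 0. Compound in 0.5% Tween 80 given ip at 50 mg/kg per day; vehicle control and doxifluridine 50 mg/kg reference; 8 mice per group. Tumor volume estimated as length × width × height/2; mice sacrificed on day 14.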

SW-620 [2] = assay: Antitumor activity against human SW620 cells in nude mouse assessed as tumor volume on day 7 at 50 mg/kg, […]; assay type: functional; conditions: route intraperitoneal
SW-620 [3] = assay: Antitumor activity against human SW620 cells in nude mouse assessed as tumor volume on day 9 at 50 mg/kg, […]; assay type: functional; conditions: route intraperitoneal
SW-620 [4] = assay: Antitumor activity against human SW620 cells in nude mouse assessed as tumor volume on day 5 at 50 mg/kg, […]; assay type: functional; conditions: route intraperitoneal
SW-620 [5] = assay: Antitumor activity against human SW620 cells in nude mouse assessed as tumor volume on day 12 at 50 mg/kg, […]; assay type: functional; conditions: route intraperitoneal
HCT-116 [6] = assay: Growth inhibition of human HCT116 cells after 24 hrs by ELISA; assay type: functional; conditions: HCT-116, 24 h
[7] = Growth inhibition of human […] cells after 24 hrs by ELISA; assay type: functional
SK-OV-3 = assay: Growth inhibition of human SKOV3 cells after 24 hrs by ELISA; assay type: functional; conditions: SK-OV-3, 24 h
A549 = assay: Growth inhibition of human A549 cells after 24 hrs by ELISA; assay type: functional; conditions: A549, 24 h
NCI-H23 = assay: Growth inhibition of human NCI-H23 cells after 24 hrs by ELISA; assay type: functional; conditions: NCI-H23, 24 h
[8] = test system: SW620 (human colon adenocarcinoma); assay: Induction of apoptosis in human SW620 cells at 30 uM after 24 hrs
HCT-116 [9] = assay: Cell cycle arrest in human HCT116 cells assessed as accumulation at subG1 phase at 20 uM after 24 hrs by flow cytometry; assay type: functional
How it was run: (§1)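 After treatment, cells harvested at 24 h, trypsinized, washed with PBS, fixed overnight in ice-cold 70% EtOH, then treated with RNase A 100 µg/mL at 37 °C for 30 min. Stained with propidium iodide (final 50 µg/mL). DNA content of 20,000 fixed cells read by flow cytometry (FACScalibur); phase distribution from cell cycle modelling.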

SW-620 [10] = assay: Cell cycle arrest in human SW620 cells assessed as accumulation at G0/G1 phase at 40 uM after 24 hrs by flow cytometry; assay type: functional; how it was run: as §1
HCT-116 [11] = assay: Cell cycle arrest in human HCT116 cells assessed as accumulation at S phase at 20 uM after 24 hrs by flow cytometry; assay type: functional; how it was run: as §1
SW-620 [12] = assay: Cell cycle arrest in human SW620 cells assessed as accumulation at S phase at 30 uM after 24 hrs by flow cytometry; assay type: functional; how it was run: as §1
SW-620 [13] = assay: Cell cycle arrest in human SW620 cells assessed as accumulation at subG1 phase at 40 uM after 24 hrs by flow cytometry; assay type: functional; how it was run: as §1
HCT-116 [14] = assay: Induction of caspase 3 cleavage in human HCT116 cells at 20 uM after 24 hrs; assay type: functional, cell-based
How it was run: (§2)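 HCT116 cells treated for 24 h, lysed in RIPA buffer; 40 µg lysate resolved by 15% SDS–PAGE, blotted to PVDF, blocked in 5% milk/TBS-T. Primary antibodies 2 h at room temperature, HRP goat anti-rabbit secondary, chemiluminescent detection on X-ray film for PARP and caspase-3 cleavage.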

HCT-116 [15] = assay: Cell cycle arrest in human HCT116 cells assessed as accumulation at subG1 phase at 30 uM after 24 hrs by flow cytometry; assay type: functional; how it was run: as §1
HCT-116 [16] = assay: Cell cycle arrest in human HCT116 cells assessed as accumulation at G0/G1 phase at 40 uM after 24 hrs by flow cytometry; assay type: functional; how it was run: as §1
SW-620 [17] = assay: Cell cycle arrest in human SW620 cells assessed as accumulation at subG1 phase at 30 uM after 24 hrs by flow cytometry; assay type: functional; how it was run: as §1
SW-620 [18] = assay: Cell cycle arrest in human SW620 cells assessed as accumulation at subG1 phase at 20 uM after 24 hrs by flow cytometry; assay type: functional; how it was run: as §1
HCT-116 [19] = assay: Induction of PARP cleavage in human HCT116 cells at 20 uM after 24 hrs; assay type: functional, cell-based; how it was run: as §2
HCT-116 [20] = assay: Cell cycle arrest in human HCT116 cells assessed as accumulation at G2/M phase at 40 uM after 24 hrs by flow cytometry; assay type: functional; how it was run: as §1
HCT-116 [21] = assay: Cell cycle arrest in human HCT116 cells assessed as accumulation at S phase at 40 uM after 24 hrs by flow cytometry; assay type: functional; how it was run: as §1
SW-620 [22] = assay: Cell cycle arrest in human SW620 cells assessed as accumulation at G0/G1 phase at 30 uM after 24 hrs by flow cytometry; assay type: functional; how it was run: as §1
HCT-116 [23] = assay: Cell cycle arrest in human HCT116 cells assessed as accumulation at G2/M phase at 30 uM after 24 hrs by flow cytometry; assay type: functional; how it was run: as §1
SW-620 [24] = assay: Cell cycle arrest in human SW620 cells assessed as accumulation at S phase at 40 uM after 24 hrs by flow cytometry; assay type: functional; how it was run: as §1
SW-620 [25] = assay: Cell cycle arrest in human SW620 cells assessed as accumulation at G2/M phase at 20 uM after 24 hrs by flow cytometry; assay type: functional; how it was run: as §1
HCT-116 [26] = assay: Cell cycle arrest in human HCT116 cells assessed as accumulation at G0/G1 phase at 30 uM after 24 hrs by flow cytometry; assay type: functional; how it was run: as §1
HCT-116 [27] = assay: Cell cycle arrest in human HCT116 cells assessed as accumulation at G2/M phase at 20 uM after 24 hrs by flow cytometry; assay type: functional; how it was run: as §1
HCT-116 [28] = assay: Cell cycle arrest in human HCT116 cells assessed as accumulation at S phase at 30 uM after 24 hrs by flow cytometry; assay type: functional; how it was run: as §1
SW-620 [29] = assay: Cell cycle arrest in human SW620 cells assessed as accumulation at G2/M phase at 40 uM after 24 hrs by flow cytometry; assay type: functional; how it was run: as §1
HCT-116 [30] = assay: Cell cycle arrest in human HCT116 cells assessed as accumulation at subG1 phase at 40 uM after 24 hrs by flow cytometry; assay type: functional; how it was run: as §1
HCT-116 [31] = assay: Cell cycle arrest in human HCT116 cells assessed as accumulation at G0/G1 phase at 20 uM after 24 hrs by flow cytometry; assay type: functional; how it was run: as §1
SW-620 [32] = assay: Cell cycle arrest in human SW620 cells assessed as accumulation at G2/M phase at 30 uM after 24 hrs by flow cytometry; assay type: functional; how it was run: as §1
SW-620 [33] = assay: Cell cycle arrest in human SW620 cells assessed as accumulation at S phase at 20 uM after 24 hrs by flow cytometry; assay type: functional; how it was run: as §1
SW-620 [34] = assay: Cell cycle arrest in human SW620 cells assessed as accumulation at G0/G1 phase at 20 uM after 24 hrs by flow cytometry; assay type: functional; how it was run: as §1

SMILES: C[C@H]1O[C@@H](n2cc(F)c(=O)[nH]c2=O)[C@H](O)[C@@H]1O [DOXIFLURIDINE]
- Activity (SW-620 [1]): 120.7 mm3
- Activity (SW-620 [2]): 15 mm3
- Activity (SW-620 [3]): 41.4 mm3
- Activity (SW-620 [4]): 3.8 mm3
- Activity (SW-620 [5]): 77.9 mm3

SMILES: CN1CCN(C(=O)ONC(=O)/C=C/c2ccccc2OC(=O)c2ccccc2)CC1
- GI50 (HCT-116 [6]): 40.4 µM
- GI50 [7]: 89.3 µM
- GI50 (SK-OV-3): > 100 µM
- GI50 (A549): > 100 µM
- GI50 (NCI-H23): 45.2 µM

SMILES: O=C(/C=C/c1ccccc1OC(=O)c1ccccc1)NOC(=O)N1CCOCC1
- GI50 (HCT-116 [6]): 12.5 µM
- Activity [8]: Active
- Activity (HCT-116 [9]): 32.36%
- GI50 [7]: 5.8 µM
- Activity (SW-620 [10]): 33.34%
- Activity (HCT-116 [11]): 22.05%
- GI50 (SK-OV-3): 12.7 µM
- GI50 (A549): 25.2 µM
- Activity (SW-620 [1]): 89 mm3
- Activity (SW-620 [12]): 26.12%
- Activity (SW-620 [13]): 12.7%
- Activity (HCT-116 [14]): Active
- Activity (HCT-116 [15]): 39.14%
- Activity (HCT-116 [16]): 31.06%
- Activity (SW-620 [17]): 3.5%
- Activity (SW-620 [18]): 3.03%
- Activity (HCT-116 [19]): Active
- Activity (HCT-116 [20]): 42.06%
- Activity (SW-620 [2]): 4.3 mm3
- Activity (HCT-116 [21]): 26.88%
- GI50 (NCI-H23): 12.9 µM
- Activity (SW-620 [22]): 46.46%
- Activity (SW-620 [3]): 17.3 mm3
- Activity (SW-620 [4]): 1.4 mm3
- Activity (HCT-116 [23]): 38.22%
- Activity (SW-620 [24]): 26.52%
- Activity (SW-620 [25]): 22.33%
- Activity (HCT-116 [26]): 41.4%
- Activity (HCT-116 [27]): 35.23%
- Activity (HCT-116 [28]): 20.39%
- Activity (SW-620 [29]): 40.14%
- Activity (HCT-116 [30]): 36.83%
- Activity (HCT-116 [31]): 42.72%
- Activity (SW-620 [32]): 26.41%
- Activity (SW-620 [5]): 45 mm3
- Activity (SW-620 [33]): 27.79%
- Activity (SW-620 [34]): 48.88%

SMILES: CN1CCN(C(=O)/C=C/c2ccccc2OC(=O)c2ccccc2)CC1
- GI50 (HCT-116 [6]): > 100 µM
- GI50 [7]: > 100 µM
- GI50 (SK-OV-3): > 100 µM
- GI50 (A549): > 100 µM
- GI50 (NCI-H23): > 100 µM

SMILES: O=C(/C=C/c1ccccc1O)NO
- GI50 (HCT-116 [6]): 16.8 µM
- GI50 [7]: 49.8 µM
- GI50 (SK-OV-3): 50.4 µM
- GI50 (A549): 55.2 µM
- GI50 (NCI-H23): 27.8 µM

SMILES: CC(=O)ONC(=O)/C=C/c1ccccc1OC(=O)c1ccccc1
- GI50 (HCT-116 [6]): 21.3 µM
- GI50 [7]: 18.6 µM
- GI50 (SK-OV-3): 16.8 µM
- GI50 (A549): 30.2 µM
- GI50 (NCI-H23): 26.3 µM

SMILES: COc1ccccc1/C=C/C(=O)NO
- GI50 (HCT-116 [6]): 15.3 µM
- GI50 [7]: 16.8 µM
- GI50 (SK-OV-3): 48.8 µM
- GI50 (A549): 53.5 µM
- GI50 (NCI-H23): 26.9 µM

SMILES: O=C(/C=C/c1ccccc1OC(=O)c1ccccc1)NOC(=O)c1ccccc1
- GI50 (HCT-116 [6]): 13.6 µM
- GI50 [7]: 3.2 µM
- GI50 (SK-OV-3): 12.9 µM
- GI50 (A549): 8.8 µM
- GI50 (NCI-H23): 18.2 µM

SMILES: O=C(Cl)/C=C/c1ccccc1OC(=O)c1ccccc1
- GI50 (HCT-116 [6]): > 100 µM
- GI50 [7]: > 100 µM
- GI50 (SK-OV-3): > 100 µM
- GI50 (A549): > 100 µM
- GI50 (NCI-H23): > 100 µM

SMILES: O=C(/C=C/c1ccccc1OC(=O)c1ccccc1)NO
- GI50 (HCT-116 [6]): 11.2 µM
- GI50 [7]: 20.2 µM
- GI50 (SK-OV-3): 35.3 µM
- GI50 (A549): 44.9 µM
- GI50 (NCI-H23): 17.5 µM

SMILES: CO/N=C/C=C/c1ccccc1OC(=O)c1ccccc1
- GI50 (HCT-116 [6]): > 100 µM
- GI50 [7]: > 100 µM
- GI50 (SK-OV-3): > 100 µM
- GI50 (A549): > 100 µM
- GI50 (NCI-H23): > 100 µM
